ChEMBL document CHEMBL4673330, “Preparations and antioxidant activities of sesamol and it's derivatives” (Bioorg Med Chem Lett, 2021)

Experiments:
Type in all cases: functional
[1] = Antioxidant activity assessed as reduction of potassium ferricyanide trivalent iron into potassium ferrocyanide bivalent iron and ferrous iron by measuring eliminate efficiency at 0.6 g/L relative to control; design: scale not given: the % may be the effect or the level left
Method in brief: (§1)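 Reducing capacity was read as absorbance at 700 nm, where higher absorbance means greater reducing ability. Tested at 0.2–1.2 g/L against sesamol as positive control. Values are means from at least eight independent experiments, each in triplicate (n = 3), with t-tests (p < 0.05).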

[2] = Antioxidant activity assessed as hydroxyl radical scavenging rate at 0.4 g/L relative to control
Method in brief: (§2)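 Hydroxyl radical scavenging was read as absorbance of the reaction solution at 510 nm by a fixed reaction time method. Derivatives were tested at 0.2–1.2 g/L, with sesamol as positive control. Values are means ± SD from at least eight independent experiments, each in triplicate (n = 3), with t-tests (p < 0.05).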

[3] = Antioxidant activity assessed as reduction of potassium ferricyanide trivalent iron into potassium ferrocyanide bivalent iron and ferrous iron by measuring eliminate efficiency at 0.2 g/L relative to control; design: scale not given: the % may be the effect or the level left; method in brief: as §1
[4] = Antioxidant activity assessed as superoxide anion radical scavenging rate at 1 g/L relative to control
Method in brief: (§3)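 Pyrocatechol autoxidation in weak alkaline medium produces a coloured intermediate and superoxide anion; the intermediate absorbs maximally at 320 nm. Scavenging rate was measured at 0.2–1.2 g/L, with sesamol as positive control. Values are means ± SD from at least eight independent experiments, each in triplicate (n = 3), with t-tests (p < 0.05).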

[5] = Antioxidant activity assessed as hydroxyl radical scavenging rate at 1 g/L relative to control; method in brief: as §2
[6] = Antioxidant activity assessed as reduction of potassium ferricyanide trivalent iron into potassium ferrocyanide bivalent iron and ferrous iron by measuring eliminate efficiency at 0.8 g/L relative to control; design: scale not given: the % may be the effect or the level left; method in brief: as §1
[7] = Antioxidant activity assessed as superoxide anion radical scavenging rate at 0.2 g/L relative to control; method in brief: as §3
[8] = Antioxidant activity assessed as reduction in lipid peroxidation by measuring antiperoxide-index at 0.6 g/L by thiobarbituric acid method relative to control; design: scale not given: the % may be the effect or the level left
Method in brief: (§4)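 Anti-lipid-peroxidation (antiperoxide index, %) was tested at 0.2–1.2 g/L, with sesamol as positive control. Values are means ± SD from at least eight independent experiments, each in triplicate (n = 3), with t-tests (p < 0.05).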

[9] = Antioxidant activity assessed as reduction of potassium ferricyanide trivalent iron into potassium ferrocyanide bivalent iron and ferrous iron by measuring eliminate efficiency at 0.4 g/L relative to control; design: scale not given: the % may be the effect or the level left; method in brief: as §1
[10] = Antioxidant activity assessed as hydroxyl radical scavenging rate at 0.6 g/L relative to control; method in brief: as §2
[11] = Antioxidant activity assessed as reduction in lipid peroxidation by measuring antiperoxide-index at 1 g/L by thiobarbituric acid method relative to control; design: scale not given: the % may be the effect or the level left; method in brief: as §4
[12] = Antioxidant activity assessed as reduction of potassium ferricyanide trivalent iron into potassium ferrocyanide bivalent iron and ferrous iron by measuring eliminate efficiency at 1 g/L relative to control; design: scale not given: the % may be the effect or the level left; method in brief: as §1
[13] = Antioxidant activity assessed as reduction of potassium ferricyanide trivalent iron into potassium ferrocyanide bivalent iron and ferrous iron by measuring eliminate efficiency at 1.2 g/L relative to control; design: scale not given: the % may be the effect or the level left; method in brief: as §1
[14] = Antioxidant activity assessed as hydroxyl radical scavenging rate at 0.2 g/L relative to control; method in brief: as §2
[15] = Antioxidant activity assessed as reduction in lipid peroxidation by measuring antiperoxide-index at 1.2 g/L by thiobarbituric acid method relative to control; design: scale not given: the % may be the effect or the level left; method in brief: as §4
[16] = Antioxidant activity assessed as superoxide anion radical scavenging rate at 0.4 g/L relative to control; method in brief: as §3
[17] = Antioxidant activity assessed as reduction in lipid peroxidation by measuring antiperoxide-index at 0.8 g/L by thiobarbituric acid method relative to control; design: scale not given: the % may be the effect or the level left; method in brief: as §4
[18] = Antioxidant activity assessed as hydroxyl radical scavenging rate at 1.2 g/L relative to control; method in brief: as §2
[19] = Antioxidant activity assessed as superoxide anion radical scavenging rate at 1.2 g/L relative to control; method in brief: as §3
[20] = Antioxidant activity assessed as superoxide anion radical scavenging rate at 0.6 g/L relative to control; method in brief: as §3
[21] = Antioxidant activity assessed as superoxide anion radical scavenging rate at 0.8 g/L relative to control; method in brief: as §3
[22] = Antioxidant activity assessed as reduction in lipid peroxidation by measuring antiperoxide-index at 0.4 g/L by thiobarbituric acid method relative to control; design: scale not given: the % may be the effect or the level left; method in brief: as §4
[23] = Antioxidant activity assessed as reduction in lipid peroxidation by measuring antiperoxide-index at 0.2 g/L by thiobarbituric acid method relative to control; design: scale not given: the % may be the effect or the level left; method in brief: as §4
[24] = Antioxidant activity assessed as hydroxyl radical scavenging rate at 0.8 g/L relative to control; method in brief: as §2

SMILES | Activity [1] | Activity [2] | Activity [3] | Activity [4] | Activity [5] | Activity [6] | Activity [7] | Activity [8] | Activity [9] | Activity [10] | Activity [11] | Activity [12] | Activity [13] | Activity [14] | Activity [15] | Activity [16] | Activity [17] | Activity [18] | Activity [19] | Activity [20] | also measured
O=c1oc2ccc3c(c2c2ccccc12)OCO3 | 70.4% | 38.9% | 15.4% | 90.2% | 87.4% | 81.6% | 15.6% | 68.2% | 37% | 69.3% | 90% | 89.8% | 90.7% | 16.1% | 92.7% | 35.9% | 81.8% | 88.2% | 91.1% | 68.3% | Activity [21]: 82%; Activity [22]: 37.9%; Activity [23]: 15.8%; Activity [24]: 83.2%
O=C(Oc1ccc2c(c1)OCO2)c1cc(Cl)ccc1Cl | 59% | 32.6% | 12.9% | 69.8% | 74.2% | 68.5% | 12.1% | 56.1% | 31.1% | 58.9% | 74% | 75.3% | 76.1% | 13.6% | 76.2% | 27.9% | 67.3% | 74.9% | 70.5% | 52.9% | Activity [21]: 63.5%; Activity [22]: 31.1%; Activity [23]: 13%; Activity [24]: 70.7%
O=C(Oc1ccc2c(c1)OCO2)c1c(Cl)cccc1Cl | 65.4% | 32.7% | 14.3% | 75% | 76.4% | 75.8% | 13% | 60.8% | 34.4% | 60.6% | 80.2% | 83.4% | 84.3% | 14% | 82.6% | 29.9% | 72.9% | 77.1% | 75.8% | 56.9% | Activity [21]: 68.2%; Activity [22]: 33.8%; Activity [23]: 14.1%; Activity [24]: 72.7%
O=C(Oc1ccc2c(c1)OCO2)c1cccc(Cl)c1Cl | 51.3% | 26.4% | 11.3% | 59.9% | 60.4% | 59.6% | 10.4% | 48.8% | 27% | 47.9% | 64.4% | 65.5% | 66.2% | 11.1% | 66.4% | 23.9% | 58.6% | 61% | 60.5% | 45.4% | Activity [21]: 54.5%; Activity [22]: 27.1%; Activity [23]: 11.3%; Activity [24]: 57.5%
O=c1oc2ccc3c(c2c2cccc(Cl)c12)OCO3 | 74.6% | 40.6% | 16.4% | 94.1% | 94.4% | 86.5% | 16.3% | 70.4% | 39.3% | 74.9% | 92.9% | 95.2% | 96.1% | 17.3% | 95.7% | 37.5% | 84.5% | 95.3% | 95% | 71.3% | Activity [21]: 85.5%; Activity [22]: 39.1%; Activity [23]: 16.3%; Activity [24]: 89.9%
O=c1oc2ccc3c(c2c2c(Cl)cccc12)OCO3 | 72.6% | 38.7% | 15.9% | 87.4% | 87.4% | 84.3% | 15.2% | 69% | 38.2% | 69.3% | 91.1% | 92.7% | 93.6% | 16.1% | 93.8% | 34.8% | 82.8% | 88.2% | 88.3% | 66.2% | Activity [21]: 79.4%; Activity [22]: 38.4%; Activity [23]: 16%; Activity [24]: 83.2%
Oc1ccc2c(c1)OCO2 | 56.4% | 30.2% | 12.4% | 69.6% | 70.8% | 75.4% | 12.1% | 55.1% | 29.7% | 56.2% | 72.8% | 81.9% | 82.6% | 13% | 74.9% | 27.8% | 66.1% | 71.5% | 70.3% | 52.7% | Activity [21]: 63.3%; Activity [22]: 30.6%; Activity [23]: 12.8%; Activity [24]: 67.4%
O=c1oc2ccc3c(c2c2cc(Cl)ccc12)OCO3 | 77.5% | 42.9% | 17% | 95.7% | 97.4% | 89.9% | 16.6% | 73.1% | 40.8% | 77.3% | 96.5% | 98.8% | 99.8% | 17.9% | 99.4% | 38.1% | 87.8% | 98.3% | 96.7% | 72.5% | Activity [21]: 87%; Activity [22]: 40.6%; Activity [23]: 16.9%; Activity [24]: 92.7%
O=c1oc2ccc3c(c2c2ccc(Cl)cc12)OCO3 | 73.2% | 40.8% | 16.1% | 92.6% | 92.6% | 84.9% | 16.1% | 71.5% | 38.5% | 73.5% | 94.4% | 93.4% | 94.3% | 17% | 97.2% | 36.9% | 85.8% | 93.6% | 93.5% | 70.1% | Activity [21]: 84.2%; Activity [22]: 39.7%; Activity [23]: 16.6%; Activity [24]: 88.2%
O=C(Oc1ccc2c(c1)OCO2)c1ccccc1Cl | 66.4% | 34.4% | 14.6% | 76.5% | 77.5% | 77% | 13.3% | 61.4% | 34.9% | 61.5% | 81.1% | 84.7% | 85.6% | 14.2% | 83.5% | 30.5% | 73.7% | 78.2% | 77.2% | 57.9% | Activity [21]: 69.5%; Activity [22]: 34.1%; Activity [23]: 14.2%; Activity [24]: 73.8%
O=C(Oc1ccc2c(c1)OCO2)c1ccc(Cl)cc1Cl | 58.7% | 30.7% | 12.9% | 65.6% | 69.9% | 68.1% | 11.4% | 54.8% | 30.9% | 55.5% | 72.3% | 74.9% | 75.7% | 12.8% | 74.5% | 26.2% | 65.7% | 70.6% | 66.3% | 49.7% | Activity [21]: 59.7%; Activity [22]: 30.4%; Activity [23]: 12.7%; Activity [24]: 66.6%
